# APOBEC3G inh: blocks human APOBEC3G single-stranded DNA deamination. Q9HC16. recombinant A3G, ssDNA deamination FAM/TAMRA fluorescence. inhibition, % at 20 µM. 330,000 compounds, 0.28% hits;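 active = inhibition of at least 40% at 20 µM, with no more than 30% in the related APOBEC3A deaminase screen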
# Arr AP2 block: blocks beta-arrestin peptide binding to AP2 adaptin. FITC-arrestin peptide / GST-AP2 beads, flow cytometry; AP2 beta2 appendage carries R879A mutation. inhibition, % at 10 µM. 340,000 compounds, 0.31% hits;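 active = inhibition above a set limit, near 3 SD of compounds lacking own fluorescence, cut at about 54% in these data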
#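 System: GST-tagged AP2 beta2-adaptin appendage (R879A) on 4 µm glutathione beads / Reagent: FITC-arrestin peptide, 50 nM / Detection: HyperCyt-sampled flow cytometry, FL1 channel, ex 488/em 535 nm / Timing: 12 min plus 1 h, RT / Buffer or medium: PBS plus Tween 20 (0.05%) and BSA (0.1%)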
# APOBEC3A inh: blocks human APOBEC3A ssDNA deamination; P31941; recombinant A3A, FAM/TAMRA ssDNA deamination fluorescence; inhibition, % at 20 µM; 330,000 compounds, 0.41% hits; AID 493011;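 active = at least 40% inhibition at 20 µM here, with at most 30% in a related deaminase screen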
# Target sequence (P31941 whole entry, looked up): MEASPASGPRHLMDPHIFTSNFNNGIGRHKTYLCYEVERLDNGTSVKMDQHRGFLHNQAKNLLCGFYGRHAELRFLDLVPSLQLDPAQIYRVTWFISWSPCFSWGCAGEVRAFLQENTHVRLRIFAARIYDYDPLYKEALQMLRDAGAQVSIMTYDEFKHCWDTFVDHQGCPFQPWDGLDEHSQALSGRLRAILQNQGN
# AHR activator: human AHR activation. P35869. AHR-responsive luciferase reporter cells, luminescence. activation, % at 5 µM. 320,000 compounds, 2.5% hits. AID 2796; in the data active = activation above about 47%
# PolyA inh: inhibitors of polyadenylation in S. cerevisiae. AID 1875. activity score, % at 12 µM. S. cerevisiae SKY197-pL101 polyadenylation reporter, beta-gal luminescence; efflux-impaired pdr1/pdr3 knockout yeast; score 100 = 6 SD above DMSO. 300,000 compounds, 0.02% hits;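 active = lowest replicate activity score at least 50, where 100 means six control SD above control mean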;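 also: yeast exposed to compound for 9 h at 30 °C; higher score means more reporter readthrough which indicates perturbed polyadenylation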
# UCH37 DUB inh: human UCH37 deubiquitinating enzyme inhibition | Q9Y5K5 | purified proteasome/UCH37, Ub-AMC cleavage fluorescence | inhibition, % (test concentration not listed) | 330,000 compounds, 0.33% hits;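 active = mean inhibition over replicate wells above about 20%, limit read from the data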
#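 Material: human UCH37 enzyme supplied as purified proteasome complex / Amount: 0.15 nM proteasome as dispensed / Buffer or medium: pH 7.4 Tris-HCl (50 mM) with ovalbumin, ATP-MgCl2, DTT / Times: preincubation 30 min, reaction 25 min, room temperature / Technique: AMC fluorescence from Ub-AMC cleavage, excitation 355 nm, emission 460 nm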
# Hits are given with their value; - = inactive; . = no result given. Shown are actives, neighbours in structure and some others; about 3.4% of the full set was active somewhere.
SMILES,APOBEC3G inh,Arr AP2 block,APOBEC3A inh,AHR activator,PolyA inh,UCH37 DUB inh
COc1ccc(C(=O)N/C(=C\c2cn(C)c3ccccc23)C(=O)N2CCN(C)CC2)cc1,-,-,-,-,-,-
Cc1cc(N2CCN(c3ncccn3)CC2)nc2c(C)cccc12,-,-,-,72,-,-
Cc1ccccc1NC(=O)CSc1nnc(NC(=O)C2CC2)s1,-,-,-,-,-,-
Cc1cc(OC(C)C(=O)NCc2ccncc2)c2c(C)cc(=O)oc2c1 (configuration not stated),-,-,-,-,-,-
CCC(C)S(=O)(=O)c1snnc1C (configuration not stated),-,-,-,-,-,31
CCCCCCCCC1=NCCc2c1[nH]c1ccccc21,-,-,-,-,-,-
CCN(CC)C(=O)Oc1ccc(Cl)c2cccnc12,-,-,-,-,-,-
O=C(Nc1ccc(NC(=O)c2cccs2)c(Cl)c1)c1ccco1,-,-,-,64,-,-
CC(C)(C)c1ccc(C(=O)NC(=S)NNC(=O)COc2ccccc2)cc1,-,-,-,-,-,-
COC(=O)Cc1nnc(Nc2cccc(C)c2)c2ccccc12,-,-,-,61,-,-
Cc1ccc(S(=O)(=O)NN=Cc2cc([N+](=O)[O-])ccc2Cl)cc1,.,.,.,.,.,-
Cc1ccc([N+](=O)[O-])cc1C=NNc1nnnn1-c1ccccc1,.,.,.,.,.,-
Cc1ccc2cc3c(nc2c1)N(c1ccccc1)CC3,-,-,-,66,-,-
O=C(O)c1cccc(Cn2c(Cl)c(C=NNC(=O)c3cc4ccccc4cc3O)sc2=O)c1,.,.,.,.,.,22
CCOc1cc(C=NNC(=O)C2CCCC2)ccc1O,.,.,.,.,.,-
O=C(NN=Cc1ccccn1)c1cc(-c2ccc3ccccc3c2)n[nH]1,.,.,.,.,.,-
CCOC(=O)C1=C(COC(=O)C2CC(=O)N(CCc3ccccc3)C2)NC(=O)NC1C (configuration not stated),-,-,-,-,.,-
O=C(Nc1ccccc1N1CCCCC1)c1cccc([N+](=O)[O-])c1,-,-,-,-,-,-
COc1cc(C=NN2CCN(Cc3ccc(Cl)cc3)CC2)ccc1OC(C)=O,.,.,.,.,.,-
O=C(CSc1nccn1-c1ncc(C(F)(F)F)cc1Cl)c1ccc(Cl)cc1,-,-,-,-,-,31
NC(=O)c1nsc(C(=O)N(c2cccc(F)c2)C(C(=O)NCC2CCCO2)c2c[nH]c3ccccc23)c1N (configuration not stated),-,-,-,65,-,-
COc1ccc(C=NNc2ccc(S(=O)(=O)Nc3ccccc3C(=O)O)cc2[N+](=O)[O-])c(OC)c1,-,-,-,-,.,31.5
CCOc1cc(C=NNC(=O)C(=O)Nc2cc(Cl)ccc2C)ccc1O,.,.,.,.,.,-
NNC(=O)c1ccc(COc2ccc(Br)cc2)o1,-,-,-,78,-,-
C=CCc1cccc(/C=N/NC(=O)c2ccccc2OC)c1O,-,-,-,77,-,.
SMILES,APOBEC3G inh,Arr AP2 block,APOBEC3A inh,AHR activator,PolyA inh,UCH37 DUB inh
O=C(CNc1ccccc1F)NN=CC1CC=CCC1 (configuration not stated),.,.,.,.,.,-
CC(C)(C)c1nnc(NN=Cc2ccc(O)cc2)n(N)c1=O,.,.,.,.,.,-
O=C(O)c1ccc(NN=CC2=C(N3CCOCC3)/C(=C\c3ccccc3)CC2)cc1,.,.,.,.,.,-
COc1ccccc1C(=O)O/N=C(\N)c1ccc(Cl)cc1,-,-,-,69.0,-,-
O=C(Nc1cc(Cl)ccc1Cl)c1noc2c1CCCC2,-,-,-,75.1,-,-
Oc1ccc(/C=N/n2c3ccccc3c3ccccc32)cc1,-,-,-,55,-,.
C#CCNC(=O)C1=C[C@H](c2ccc(Br)cc2)[C@@H](CCCO)[C@H](OCC)O1,-,-,-,-,-,-
COc1ccc(-c2cn3cc(C(F)(F)F)cc(Cl)c3n2)cc1,-,-,-,52,-,-
CCn1c(C(C#N)C(=NS(=O)(=O)c2cccs2)c2ccccc2)nc2ccccc21 (configuration not stated),.,.,.,.,.,-
CCOC(=O)C1=C(c2ccccc2)N=c2sc(=Cc3ccco3)c(=O)n2C1c1cccs1 (configuration not stated),.,.,.,.,.,-
COCC(=O)Nc1c(C(=O)Nc2ccccc2OC)oc2ccccc12,-,-,-,84,-,-
COc1ccc(C(=O)Nc2c(O)ccc3ccccc23)cc1OC,-,-,-,53,-,-
CCOC(=O)c1c2ccccc2[n+]([O-])n1[C@@H](C)C(N)=O,-,-,-,-,-,32
COc1cccc(C2=N/C(=C\N(C)C)C(=O)O2)c1,-,-,-,-,-,25
